Laboratory results as given in ChEMBL document CHEMBL2401686, “Synthesis of novel 1-[5-(4-methoxy-phenyl)-[1,3,4]oxadiazol-2-yl]-piperazine derivatives and evaluation of their in vivo anticonvulsant activity” (Eur J Med Chem, 2013).

Key:
Rattus norvegicus [1] = assay: Anticonvulsant activity in Wistar rat maximal electroshock seizure model assessed as decrease in ratio of extension phase and flexion phase at 100 mg/kg, po administered 30 mins prior to test; type: functional
Outline: (§1)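 Male Wistar rats, n = 6 per group; 100 mg/kg given orally as solution in 1% sodium carboxymethyl cellulose, 30 min before maximal electroshock; observed 2 min. E/F is extension phase (s)/flexion phase (s). % protection = (control − test)/control × 100 against vehicle control; phenytoin 100 mg/kg reference; mean values.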

Rattus norvegicus [2] = assay: Anticonvulsant activity in Wistar rat assessed as protection against maximal electroshock-induced seizure at 100 mg/kg, po administered 30 mins prior to test relative to control; type: functional; outline: as §1
Mus musculus [3] = assay: Neurotoxicity in mouse assessed as inability to maintain equilibrium on rod at 100 mg/kg, po after 1 hr by rotarod test relative to control; type: toxicity, organism-based; parameters: dose 100 mg/kg, route oral; settings: in vivo
Outline: (§2)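 Mice pre-trained on accelerating rotorod (10 rpm, rod diameter 3.2 cm), then dosed orally at 100 mg/kg. Neurotoxicity is failure to keep equilibrium on the rod for at least 1 min in each of three trials, checked at 0.5, 1, 2 and 4 h. Reported as animals showing neurotoxicity per number tested (n = 4); phenytoin standard.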

Mus musculus [4] = assay: Neurotoxicity in mouse assessed as inability to maintain equilibrium on rod at 100 mg/kg, po after 4 hrs by rotarod test relative to control; type: toxicity, organism-based; parameters: dose 100 mg/kg, route oral; settings: in vivo; outline: as §2
Mus musculus [5] = assay: Neurotoxicity in mouse assessed as inability to maintain equilibrium on rod at 100 mg/kg, po after 2 hrs by rotarod test relative to control; type: toxicity, organism-based; parameters: dose 100 mg/kg, route oral; settings: in vivo; outline: as §2
Mus musculus [6] = assay: Neurotoxicity in mouse assessed as inability to maintain equilibrium on rod at 100 mg/kg, po after 0.5 hrs by rotarod test relative to control; type: toxicity, organism-based; parameters: dose 100 mg/kg, route oral; settings: in vivo; outline: as §2

| SMILES | Ratio (Rattus norvegicus [1]) | Activity (Rattus norvegicus [2]) [%] | Activity (Mus musculus [3]) [%] | Activity (Mus musculus [4]) [%] | Activity (Mus musculus [5]) [%] | Activity (Mus musculus [6]) [%] |
| --- | --- | --- | --- | --- | --- | --- |
| COc1ccc(-c2nnc(N3CCN(S(=O)(=O)c4ccc(Br)c(C)c4)CC3)o2)cc1 | 6.29 | 52.42 | 0 | 0 | 0 | 0 |
| COc1ccc(-c2nnc(N3CCN(S(=O)(=O)c4ccc(-c5ccccc5)cc4)CC3)o2)cc1 | 7.11 | 23.34 | 0 | 0 | 0 | 0 |
| COc1ccc(-c2nnc(N3CCN(S(=O)(=O)c4ccc(C#N)cc4)CC3)o2)cc1 | 6.34 | 42.4 | 0 | 0 | 0 | 0 |
| COc1ccc(-c2nnc(N3CCN(S(=O)(=O)c4ccc(C(F)(F)F)cc4[N+](=O)[O-])CC3)o2)cc1 | 1.91 | 77.64 |  |  |  |  |
| COc1ccc(-c2nnc(N3CCN(S(=O)(=O)c4ccc(Oc5ccccc5)cc4)CC3)o2)cc1 | 1.96 | 74.31 | 0 | 0 | 0 | 0 |
| COc1ccc(-c2nnc(N3CCN(S(=O)(=O)c4cc(Cl)sc4Cl)CC3)o2)cc1 | 2.11 | 73.47 | 0 | 0 | 0 | 0 |
| COc1ccc(-c2nnc(N3CCN(S(=O)(=O)c4ccc5ccccc5c4)CC3)o2)cc1 | 6.96 | 31.54 | 0 | 25 | 25 | 0 |
| COc1ccc(-c2nnc(N3CCN(S(=O)(=O)c4c(C)noc4C)CC3)o2)cc1 | 2.34 | 71.25 | 0 | 0 | 0 | 0 |
| COc1ccc(-c2nnc(N3CCN(S(=O)(=O)c4ccc(C(C)(C)C)cc4)CC3)o2)cc1 | 7.64 | 17.32 | 0 | 0 | 0 | 0 |
| COc1ccc(-c2nnc(N3CCN(S(=O)(=O)c4ccccc4[N+](=O)[O-])CC3)o2)cc1 | 5.49 | 59.64 | 0 | 0 | 0 | 0 |
| COc1ccc(-c2nnc(N3CCN(S(=O)(=O)c4cccc(C(F)(F)F)c4)CC3)o2)cc1 | 6.11 | 53.01 | 0 | 0 | 0 | 0 |
| COc1ccc(-c2nnc(N3CCN(S(C)(=O)=O)CC3)o2)cc1 | 8.15 | 10.63 | 0 | 25 | 25 | 0 |
| COc1ccc(-c2nnc(N3CCN(S(=O)(=O)c4ccc(C)cc4)CC3)o2)cc1 | 7.68 | 17.03 | 0 | 25 | 25 | 0 |
| COc1ccc(-c2nnc(N3CCN(S(=O)(=O)c4ccc(Br)cc4)CC3)o2)cc1 | 6.51 | 50.79 | 0 | 0 | 0 | 0 |
| COc1ccc(-c2nnc(N3CCN(S(=O)(=O)c4ccc(I)cc4)CC3)o2)cc1 | 6.57 | 50.43 | 0 | 0 | 0 | 0 |
| O=C1NC(=O)C(c2ccccc2)(c2ccccc2)N1 [PHENYTOIN] | 1.98 | 75.88 | 0 | 0 | 0 | 0 |
